Source: PubChem BioAssay (The Scripps Research Institute Molecular Screening Center)
Rows were chosen to be rich in hits. Some 1.8% of all compounds tested hit in one or more screens of this group.
PME-1 primary = PME-1 (human) inhibition. recombinant PME-1, FP-Rh probe fluorescence polarization. 320,000 tested, 0.53% active. inhibition, % at 5.9 µM. AID 2130;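 active means inhibition above the campaign mean of all compounds plus 3 SD, cut at about 26% in these data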;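 further: competitive labeling of PME-1 active site by serine hydrolase directed probe; inhibitors block probe labeling so polarization falls and inhibition rises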
TCR CD3 inh = human TCR-CD3 binding inhibition; 360,000 tested, 0.37% active; inhibition, % at 9.4 µM; TAMRA-labeled TCR probe fluorescence, biochemical; in the data active means inhibition above about 19%;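 further: recombinant mutant TCR 2C K166C tagged with TAMRA read by polarization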
ABHD4 inh = inhibits mouse alpha/beta hydrolase domain 4; AID 720543; purified mABHD4, FP-Rh probe fluorescence polarization; Q8VD66; 370,000 tested, 0.54% active; inhibition, % at 8.92 µM;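 active means inhibition exceeding the mean over every tested compound plus 3 SD, cut at about 30% in these data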
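System: mouse ABHD4 enzyme, wild type / Medium: HEPES pH 7.0, NaCl, Pluronic buffer / Reagent: FP-Rh activity-based fluorescent probe / Control set: S159A mutant high control, sample median low control / Detection: fluorescence polarization with parallel and perpendicular emission, 525/598 nm / Schedule: 45 min + 60 min at 25 °C / Compound dosing: 8.92 µM, single dose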
Fam108B inh = blocks mouse Fam108B hydrolase in RBBP9 counter-screen; 300,000 tested, 0.33% active; inhibition, % at 9.51 µM; recombinant Fam108B, FP-Rh probe fluorescence polarization;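 active means inhibition above the screen mean inhibition plus 3 SD, computed separately per campaign, cut at about 18% in these data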;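 further: inhibitors lower polarization as less probe binds the enzyme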
SIAE primary = inhibitors of human sialic acid acetylesterase SIAE; Q9HAT2; SIAE FP-Rh probe binding, fluorescence polarization; inhibition, % at 9.66 µM; 370,000 tested, 0.69% active; AID 1053197;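 active means inhibition above a cutoff: mean of compounds within the control limits plus 3 SD of those, cut at about 17% in these data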
HTRA1 inh = HTRA1 (human) protease inhibition; 340,000 tested, 0.5% active; inhibition, % at 5.96 µM; Q92743; recombinant HTRA1, FP-rhodamine activity-based probe, fluorescence polarization; AID 504803; in the data active means inhibition above about 36%
Target sequence (Q92743 whole entry, looked up): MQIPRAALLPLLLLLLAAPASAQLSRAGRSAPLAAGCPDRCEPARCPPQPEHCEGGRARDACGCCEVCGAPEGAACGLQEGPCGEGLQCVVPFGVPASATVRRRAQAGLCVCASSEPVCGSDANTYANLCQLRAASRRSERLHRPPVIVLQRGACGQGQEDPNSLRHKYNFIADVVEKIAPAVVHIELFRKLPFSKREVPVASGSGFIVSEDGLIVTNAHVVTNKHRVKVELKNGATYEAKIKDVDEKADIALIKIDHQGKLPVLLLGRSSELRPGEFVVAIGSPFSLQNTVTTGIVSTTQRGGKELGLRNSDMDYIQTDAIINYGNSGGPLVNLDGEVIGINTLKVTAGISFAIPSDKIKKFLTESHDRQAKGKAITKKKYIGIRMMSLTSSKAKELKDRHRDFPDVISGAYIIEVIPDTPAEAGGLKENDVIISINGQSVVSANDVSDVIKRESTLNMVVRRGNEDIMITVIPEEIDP
SIAE inh conf = confirmation of human SIAE inhibitors; SIAE FP-Rh activity-based probe, fluorescence polarization; 2,300 tested, 13% active; inhibition, % at 9.66 µM; shares compounds with SIAE primary;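 active means mean inhibition of the replicates above the hit cutoff set in the primary screen, cut at about 17% in these data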;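 further: inhibitors lower polarization as more probe stays unbound to SIAE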
Of the large screens only hits and unclear results are named; the others gave an inactive call (follow-up assays come after a bar, where shown).

Cc1ccc(CN(C)C(=O)c2ccc(S(=O)(=O)N3CCCCCC3)cc2)o1	SIAE primary 17 (no result: PME-1 primary, Fam108B inh) | SIAE inh conf inactive
Cc1cc(C)nc(SCCS(=O)(=O)Cc2ccccc2)n1	none
CCOC(=O)Cc1csc(NC(=O)c2cc(=O)c3ccccc3o2)n1	none
Cn1cnnc1SCC(=O)Nc1ccc(S(=O)(=O)N2CCCC2)cc1	none
COC(=O)C1=C(C)N(Cc2ccccc2)C(=NCc2cccc(C(F)(F)F)c2)N[C@H]1c1cccc(C(F)(F)F)c1	none (no result: PME-1 primary, TCR CD3 inh, ABHD4 inh, Fam108B inh, SIAE primary)
COC(=O)C1CN(Cc2ccc(C)cc2)CCS(=O)(=O)N1Cc1cn(Cc2ccc(Cl)cc2)nn1 (configuration not stated)	none (no result: PME-1 primary, TCR CD3 inh, Fam108B inh, HTRA1 inh)
O=[N+]([O-])c1ccc(N2CCN(Cc3ccc4c(c3)OCO4)CC2)nc1	SIAE primary 24 | SIAE inh conf inactive
Cc1ccc(NC(=S)c2ccc(N(C)C)cc2)cc1	SIAE primary 17 | SIAE inh conf inactive
CCOc1ccc(NC(=O)CN(C)C(=O)c2c(C)nn(-c3ccccc3)c2Cl)cc1OCC	SIAE primary 19 | SIAE inh conf inactive
C=CCN(CC#Cc1ccccc1)Cc1ccc(OC)cc1	none (no result: PME-1 primary, TCR CD3 inh, Fam108B inh, HTRA1 inh)
COc1ccc(N=C2SC(C(N)=O)CC(=O)N2CCc2ccc(OC)c(OC)c2)cc1 (configuration not stated)	none
Cc1cc(-c2csc(N)n2)c(C)n1-c1ccc(Cl)c(Cl)c1	none
O=C(Nc1nc2ccccc2s1)C1CCCO1 (configuration not stated)	none
CNc1ccccc(C(=O)/C=C/c2ccccc2OC)c1=O	none
Clc1ncc(CN2CCN(Cc3ccccc3)CC2)s1	SIAE primary 28 | SIAE inh conf inactive
O=C(c1ccc([N+](=O)[O-])cc1)N1CCCC1	none
COc1ccc(OC)c(C(=O)CSc2nnc(SCc3cccc4ccccc34)s2)c1	none (no result: PME-1 primary, TCR CD3 inh, Fam108B inh, HTRA1 inh)
C=CCNC(=S)NNC(=O)c1cccn(Cc2ccc(Cl)c(Cl)c2)c1=O	none
O=C1NCCC12C(=O)Nc1ccccc12 (configuration not stated)	none
COc1ccc(-c2nnc(SCC(=O)Nc3ccc(S(=O)(=O)Nc4cc(C)nc(C)n4)cc3)n2-c2ccc(OC)cc2)cc1	none (no result: PME-1 primary, TCR CD3 inh, Fam108B inh, HTRA1 inh)
O=C(NCc1ccc(F)cc1)C1CCCN1C(=O)Nc1ccc(Cl)cc1 (configuration not stated)	SIAE primary 17 | SIAE inh conf inactive
COc1cccc2c(=O)c3c(oc12)CCCC3	none (no result: PME-1 primary, Fam108B inh)
COC(=O)[C@@H](NC(=O)NCc1ccc(F)cc1)C(C)C	none
Cc1sc(N/N=C/c2cccnc2)nc1-c1ccccc1	SIAE primary 17 | SIAE inh conf inactive
Nc1cccc2c3c(oc12)CCCC3	SIAE primary 18 | SIAE inh conf inactive
CC(=O)Nc1cc(-c2cccc(NS(C)(=O)=O)c2)cn2c(-c3cccc(C(F)(F)F)c3)cnc12	none (no result: PME-1 primary, Fam108B inh, HTRA1 inh)
Cc1cccc(NC(=S)N(C)C)c1C	none
O=C(Oc1ccc2ccc(=O)oc2c1)C1CCCCC1	SIAE primary 38 | SIAE inh conf 34
C=CCN1C(=O)[C@H](CC(=O)NCC23CC4CC(CC(C4)C2)C3)[C@@]2(C(=O)OCC)CCCC=C12	none (no result: PME-1 primary, TCR CD3 inh, Fam108B inh, HTRA1 inh)
CC(NC(=O)COC(=O)c1ccccc1SCC(=O)N1CCCC1)c1ccccc1 (configuration not stated)	none
O=C(c1ccc([N+](=O)[O-])cc1)N1CCOCC1	SIAE primary 18 (no result: PME-1 primary, Fam108B inh) | SIAE inh conf inactive
CCOc1ccc(Nc2nc(N)c([N+](=O)[O-])c(NCc3ccccc3)n2)cc1	SIAE primary 20 | SIAE inh conf 32
Cc1ccn2c(C(C)O)nnc2c1 (configuration not stated)	none (no result: PME-1 primary, Fam108B inh)
CC12CCC3C(CCC4N(CCO)CCC34C)C1CCC2O (configuration not stated)	none
Cc1ccc(NS(=O)(=O)c2ccc3c(c2)C(=O)c2ccccc2C3=O)c(C)c1	PME-1 primary 32, SIAE primary 18 | SIAE inh conf inactive
Brc1ccc(-c2csc3[n+]2CCCCC3)cc1	none
Cc1cc(C(=O)N/N=C/c2ccc(O)c([N+](=O)[O-])c2)n[nH]1	none
c1ccc2c(c1)CCN(c1nc3ccccc3n3cnnc13)C2	SIAE primary 18 | SIAE inh conf inactive
O=C(N/N=C/c1cn(-c2ccccc2)nc1-c1ccccc1)c1ccco1	SIAE primary 21 | SIAE inh conf inactive
COc1cc(CNc2ccc(N3CCCC3)cc2)ccc1OCc1ccccc1	none
O=C(O)c1ccccc1NCc1cccnc1	none (no result: HTRA1 inh)
COc1ccc(/C=N/NC(=O)c2cccnc2)cc1CN1CCCc2ccccc21	SIAE primary 22 | SIAE inh conf 19
Cn1nccc1C(=O)Nc1cccc(S(=O)(=O)N2CCOCC2)c1	none
CCC(=O)N1CCC(C)(C(=O)Nc2ccc(OC)c(OC)c2)C1 (configuration not stated)	SIAE primary 18 (no result: PME-1 primary, Fam108B inh, HTRA1 inh) | SIAE inh conf inactive
COc1ccc2c(c1)CC=C1C2CCC2(C)C(=O)C(=NO)CC12 (configuration not stated)	SIAE primary 19 (no result: PME-1 primary, Fam108B inh) | SIAE inh conf 22
COc1cc(/C=N\Nc2nc(-c3ccc(C)cc3)c(NC(C)=O)s2)ccc1O	SIAE primary 22 | SIAE inh conf 33
O=[N+]([O-])c1ccc(O)c(/C=N/Nc2nc3ccccc3[nH]2)c1	SIAE primary 19 | SIAE inh conf inactive
CC(=O)NCCNC(=O)C1(C)Cc2c(-c3cccc(C(F)(F)F)c3)ccnc2O1 (configuration not stated)	none (no result: PME-1 primary, Fam108B inh, HTRA1 inh)
Cc1cc(S(=O)(=O)c2ccc([N+](=O)[O-])cn2)ccc1Br	SIAE primary 24 | SIAE inh conf inactive
Fc1ccc(-c2csc(NC(=S)Nc3ccccc3)n2)cc1	SIAE primary 17 | SIAE inh conf inactive
CCOC(=O)N1CCN(C(=O)c2cc3cc(OC)c(OC)cc3[nH]2)CC1	none (no result: PME-1 primary, Fam108B inh)
CC(C)=CCc1cc(-c2oc3cc(O)cc(O)c3c(=O)c2O)ccc1O	PME-1 primary 34, SIAE primary 23 | SIAE inh conf inactive
O=S(=O)(c1ccc(Cl)c(NC(=S)N/N=C/c2c(F)cccc2F)c1)N1CCOCC1	none
O=[N+]([O-])c1ccc(N=Nc2c(O)[nH]c3ccc(F)cc23)cc1	none
Cc1cccc(C)c1-n1nnnc1C1(C)CCC(=O)N1Cc1cccc(C(F)(F)F)c1 (configuration not stated)	none (no result: PME-1 primary, Fam108B inh, HTRA1 inh)
CCOCCCNC(=O)CN1C(=O)CSc2cc(S(=O)(=O)N3CCCCCC3)ccc21	SIAE primary 31 | SIAE inh conf inactive
O=C(CSc1nncn1-c1ccccn1)Nc1cccc(Cl)c1	none
CC(=O)Nc1cc(-c2ccc(N3CCN(C)CC3)cc2)cn2c(-c3ccc(F)c(Cl)c3)cnc12	SIAE primary 18 (no result: PME-1 primary, Fam108B inh, HTRA1 inh) | SIAE inh conf inactive
c1ccc(OCc2ccc(CCCN3CCOCC3)cc2)cc1	SIAE primary 18 | SIAE inh conf inactive
